Experiment: Toxicity liver stage against HepG2, at 10uM
Assay type: cell-based
Set-up: test concentration 10 uM, cell line HepG2-A16-CD81EGFP
Conditions: human, HepG2-A16-CD81EGFP cells; read-out: INHIBITION
Procedure, shortened: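 Uninfected HepG2-A16-CD81EGFP cells, 3 × 10^3 per well, 1536-well, plated on prespotted compound at 10 μM final, parasite-free screening media added to match infected plates; puromycin 10 μM positive, DMSO 0.5% negative; run in parallel with 48 h PbLuc assay at 37 °C, 5% CO2; viability by CellTiter-Glo luminescence, normalized to controls.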

| Structure (SMILES) | cytotoxicity at 10 µM [%] |
| --- | --- |
| Cc1cc(NCc2ccc(N3CCNC(=O)C3)cc2)nc(C)n1 | -4.99 |
| CS(=O)(=O)N1CCO[C@@H]2CN(Cc3ccc(F)cc3)C[C@@H]2C1 | 4.74 |
| O=C(CCO)N1CC2(CCN(c3ccccc3)C2)C1 | 8.76 |
| CN(C)C[C@H]1OC[C@@H]2CCN(C(=O)NCc3cccc(F)c3)C[C@@H]21 | 6.98 |
| CS(=O)(=O)N1CCCCC12CCN(C(=O)c1ccccc1)C2 (stereo not given) | -148 |
| NC(=O)N1Cc2nccn2CC(Cn2ncccc2=O)C1 (stereo not given) | 3.19 |
| Cc1noc([C@@]23CCO[C@@H]2CCN(C(=O)c2cc(C)on2)C3)n1 | 10.9 |
| COCc1ncn2c1CN(S(=O)(=O)c1cccc(OC)c1)CC2 | 3.47 |
| CN(C)S(=O)(=O)N1CCC2(COCc3cnc(NCC4CC4)nc32)C1 (stereo not given) | 7.66 |
| COCCO[C@H]1CCN(C(=O)NC2CC2)[C@H]1Cc1cnn(C)c1 | 8.36 |
| O=C(Cc1ccsc1)N1C[C@@H]2C[C@@H](c3nnc(C4CC4)o3)O[C@@H]2C1 | -142 |
| CCn1nc(C)c2nc(C)nc(NCCc3ccc(C)cc3)c21 | 50.9 |
| N#Cc1cn[nH]c1NCc1cc(Cl)cc(Cl)c1O | 19.1 |
| Cn1cc(CN2CCCCC2c2ccc(-c3cccc(F)c3)nc2)cn1 (stereo not given) | 6.77 |
| CC(C)(C)NC(=O)Cn1c(=O)n(Cc2ccco2)c2ncccc21 | -6 |
| CN1CCC(Cc2cc(Nc3ncccn3)ncn2)CC1 | 1.05 |
| COC(=O)NCC(=O)N1CCC(c2cc3ccccc3[nH]2)CC1 | -8.55 |
| Cc1ccnc(NC(=O)C2CCCO2)c1 (stereo not given) | -11.3 |
| COC(=O)CC1CCCCN1CC(=O)Nc1ccc(F)cc1Cl (stereo not given) | 14 |
| CCc1ccc(C(=O)NC2CCN(c3ccn(C)n3)C2)o1 (stereo not given) | -0.577 |
| Cc1noc(C)c1CN(C)Cc1csc(-c2ccccc2F)n1 | 37.2 |
| COCc1cc(N(C)Cc2cnccn2)nc(C(C)(C)C)n1 | 8.24 |
| COc1cc(OC)cc(N2CCC(NC(=O)c3cccn3C)CC2)c1 | -2.1 |
| CC(NC(=O)c1cccs1)(C(N)=O)c1cccc(C(F)(F)F)c1 (stereo not given) | -3.42 |
| CN(Cc1ccco1)C(=O)CN1CCCC1c1cccs1 (stereo not given) | -3.62 |
| COc1cccc(CN2CCCC2c2ccc[nH]2)c1 (stereo not given) | -1.38 |
| NC(=O)COc1cccc(CN2CCCC2c2ccc[nH]2)c1 (stereo not given) | 8.58 |

| Structure (SMILES) | cytotoxicity at 10 µM [%] |
| --- | --- |
| Cc1ccc(C2CCCN2CC(=O)N(CCC#N)c2ccccc2)cc1 (stereo not given) | -6.89 |
| CCNC(=O)NC(=O)CN1CCC(c2c[nH]c3ccc(OC)cc23)CC1 | -12.9 |
| Cc1nc(C)c(C(=O)NCC(c2ccccc2Cl)N2CCOCC2)s1 (stereo not given) | 1.4 |
| CCS(=O)(=O)NCC(=O)N1CC2(CCCC2)c2c(F)cccc21 | 1.56 |
| CCN(CC(=O)NC)C(=O)Cc1csc(C(C)C)n1 | -3.61 |
| CCn1nc(C)c(S(=O)(=O)Nc2cccc(C(=O)O)c2C)c1C | -0.731 |
| CC(NCc1ccccc1O)c1ccc(-n2ccnc2)cc1 (stereo not given) | -46.9 |
| CC(=O)c1ccc(NC(=O)NCc2cccc(N(C)C)n2)cc1C | 6.45 |
| CC(C)c1cc(C(=O)NCC2(C(N)=O)CCOCC2)nn1C(C)(C)C | 10.3 |
| CCC(C)CS(=O)(=O)NC(=O)C1CCC1 (stereo not given) | -7.88 |
| O=C(COC1CCCC1)NC(C(=O)Nc1cc[nH]n1)c1ccccc1 (stereo not given) | -10.7 |
| Cn1c(CCN2CCN(c3ccc(O)cc3)CC2)nc2ccccc21 | -37.5 |
| CCOc1ccccc1CNC(=O)NCC(c1cnn(C)c1)N(C)C (stereo not given) | 4.15 |
| Cc1cc(NCCCNS(C)(=O)=O)nc2ccccc12 | -4.69 |
| COc1ccc(Oc2cc(CN)ccn2)cc1 | 3.98 |
| CCc1nnc(CN2CCC(C3CCCCCN3C(=O)C3CC3)CC2)o1 (stereo not given) | -49.7 |
| c1cnn(CC2CN(c3ncnc4ccsc34)CCO2)c1 (stereo not given) | 38.7 |
| Cc1oncc1C(=O)N1CC[C@H]2[C@H]1CCN2S(C)(=O)=O | -99.4 |
| Cn1ccnc1CN1CCC2(CC1)COCCN(c1ncccn1)C2 | 11.3 |
| CCO[C@H]1CC[C@H]2[C@@H]1OCCN2C(=O)COc1ccccc1 | -88.5 |
| CN(C)C(=O)N1CCn2c(Cn3cccn3)cnc2C1 | -76.7 |
| O=C(c1cscn1)N1C[C@H]2CN(Cc3nccs3)C[C@H]2C1 | -65.4 |
| Cc1ccc(C(=O)N2C[C@H]3CCC[C@@]3(COCC3CCOCC3)C2)o1 | -66.3 |
| CC[C@H](C)[C@H](N)C(=O)N1CC(=O)c2sc(NCc3ccccc3)nc2C1 | -9.58 |
| Cc1ccc(C(=O)N2CC[C@@]3(O)CCN(C(=O)N(C)C)C[C@H]3C2)cc1Cl | -45.5 |
| N#Cc1ccccc1CN1CCC2(CC1)CC(c1ccccc1)C(=O)N2 (stereo not given) | -44.8 |
| CSC(C)CCN(Cc1ccccn1)Cc1sccc1C (stereo not given) | -2.49 |

| Structure (SMILES) | cytotoxicity at 10 µM [%] |
| --- | --- |
| NC1(C(=O)NCC2CCCN(Cc3cccc4nonc34)C2)CCC1 (stereo not given) | -43.8 |
| Oc1cc(CNCCCN2CCCC2)nc2ccc(F)cc12 | -56 |
| O=C(NCCn1ccnc1-c1cc2n(n1)CCNC2)c1ccncc1 | -2.66 |
| Oc1cc(CN2CCC(O)(Cn3ccnc3)CC2)nc2ccc(F)cc12 | -44.5 |
| CCNc1ncc(C(=O)NCc2csc(-c3ncccn3)n2)cn1 | 6.59 |
| Cc1nnc(-c2cccc(N3CCC(NC(C)CC(C)C)CC3)c2)s1 (stereo not given) | 0.363 |
| CC(C)N1CCCn2nc(C(=O)NCc3ccccc3F)cc2C1 | -4.87 |
| O=C(c1ccon1)N1CCCCC1c1nc2cc(F)ccc2[nH]1 (stereo not given) | 2.58 |
| CCc1cccc(OC2CN(C(=O)[C@@H](N)[C@@H](C)O)C2)c1 | -3.92 |
| CN(Cc1ccccc1)c1ncccc1CNC1CN2CCC1CC2 (stereo not given) | 1.63 |
| CN1CCCC2(CCN(Cc3cncn3C3CCCCC3)C2)C1=O (stereo not given) | -5.96 |
| CC(=O)N1CCc2c(nc(N(C)C)nc2NCc2cccs2)C1 | -50.6 |
| Cc1ccoc1C(=O)N1CCCC(c2cc(C(F)(F)F)[nH]n2)C1 (stereo not given) | 2.4 |
| CN(Cc1cccs1)C(=O)CN1CCOC(Cn2cncn2)C1 (stereo not given) | -23.7 |
| O=C(NCCc1ccn(-c2ccccc2)n1)N1CCSCC1 | -2.71 |
| Cc1nccn1CCCn1cncc1-c1ccc2c(c1)CC(C)N2C (stereo not given) | 0.94 |
| O=S(=O)(c1ccccc1)N1CCC2(CCCN2Cc2cccc(Cl)c2)C1 (stereo not given) | -130 |
| O=C(C1CCC2(CCN(Cc3cccnc3)CC2)CO1)N1CCCC1 (stereo not given) | -108 |
| c1ccc(C[C@H]2CN(Cc3nccs3)CC[C@@H]2OCC2CC2)cc1 | -62.3 |
| CO[C@@H]1CCN(Cc2nccs2)C[C@@H]1Cc1ccccc1 | -69.5 |
| O=C([C@H]1CN(Cc2ccccc2F)C[C@H]2OCC[C@@H]12)N1CCCO1 | 13 |
| Cc1ccc(C(=O)N2CCC3(CCN3Cc3ccc(F)cc3)C2)cn1 (stereo not given) | -116 |
| c1cnc(N2CCO[C@H]3CN(CC4CCC4)C[C@H]32)cn1 | -102 |
| O=C1C[C@H]2[C@@H](CCN2C(=O)Cc2ccsc2)N1Cc1cccnc1 | -0.331 |
| c1cncc(N2CCO[C@H]3CN(CC4CCOC4)C[C@H]32)c1 (stereo not given in full) | -95.7 |
| Cc1cc(CN2C[C@@H]3CC[C@H]2CN(Cc2[nH]cnc2C)C3)on1 | -2.34 |
